Measurements published in ChEMBL document CHEMBL5149983, “Scaffold-Hopping Strategy on a Series of Proteasome Inhibitors Led to a Preclinical Candidate for the Treatment of Visceral Leishmaniasis” (J Med Chem, 2021).
In brackets after ≈: the same amount, converted by molar mass. Activity calls are given as the source filed them.

Experiments:
[1] = Intrinsic clearance in mouse liver microsomes; type: ADME, Microsome
[2] = Inhibition of chymotrypsin activity of proteasome beta5 subunit in Leishmania donovani amastigotes infected in human THP-1 cells incubated for 96 hrs by INMAC assay; settings: THP-1, 96 h, read-out: pEC50 (converted)
[3] = Cytotoxicity against human THP-1 cells; type: toxicity, cell-based
[4] = Solubility of the compound in FaSSIF at pH 6.5 measured after 4 hrs by HPLC-UV analysis; type: physicochemical; settings: for solubility at 4 h: FaSSIF, pH 6.5
[5] = Metabolic stability of the compound in human plasma assessed as parent compound remaining measured after 3 hrs; type: ADME, cell-free; settings: read-out: Stability
[6] = Metabolic stability of the compound in mouse plasma assessed as parent compound remaining measured after 3 hrs; type: ADME, cell-free; settings: read-out: Stability
[7] = Time during which drug concentration exceeds EC90 for inhibition of chymotrypsin activity of proteasome beta5 subunit in Leishmania donovani amastigotes infected in human THP-1 cells in NMRI mouse blood at 10 mg/kg, po by UPLC-MS/MS analysis; type: organism-based; settings: in vivo
Summary of the method: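 Mice received a single 10 mg/kg oral dose, with a separate 3 mg/kg iv arm in the same PK study. Blood levels were followed over time, and time above the EC90 threshold was taken from the oral blood profile.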

[8] = Time during which drug concentration exceeds EC90 for inhibition of chymotrypsin activity of proteasome beta5 subunit in Leishmania donovani amastigotes infected in human THP-1 cells in NMRI mouse blood at 50 mg/kg, po by UPLC-MS/MS analysis; type: organism-based; settings: in vivo
Summary of the method: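 Not measured directly. Time above EC90 at 50 mg/kg po was projected from the 10 mg/kg oral mouse blood profile, assuming exposure rises linearly with dose.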

[9] = Genotoxicity against Salmonella typhimurium by Ames test; type: toxicity; settings: salmonella enterica subsp. enterica serovar typhimurium
[10] = system: THP-1; settings: Leishmania donovani, time 96.0 hrs
[11] = Kinetic aqueous solubility of the compound by CLND method; type: physicochemical; settings: buffer; read-out: Kinetic_solubility
[12] = system: Leishmania donovani; assay: Antileishmanial activity against amastigote stage of Leishmania donovani MHOM/ET/67/HU3 infected in BALB/c mouse assessed as reduction in parasitemia at 25 mg/kg, po bid for 10 days; type: functional, organism-based; settings: time 10.0 day
[13] = system: Leishmania donovani; assay: Antileishmanial activity against amastigote stage of Leishmania donovani MHOM/ET/67/HU3 infected in po dosed BALB/c mouse assessed as reduction in parasitemia administered twice a day for 10 days; type: functional; settings: MHOM/ET/67/HU3, 240 h, time 10 day

| Structure (SMILES) | CLH [1] | EC50 [3] | also measured |
| --- | --- | --- | --- |
| O=C(Nc1cccc(-c2cc3ncc(-c4ccccc4)cn3n2)c1)N1CCCC1 |  | > 50.1 µM |  |
| O=C(Nc1ccc(F)c(-c2cn3ncc(N4CCOCC4)cc3n2)c1)N1CCCC1 |  | > 50.1 µM |  |
| O=C(Nc1ccc(F)c(-c2cc3nc(N4CCOCC4)cnc3[nH]2)c1)N1CCCC1 |  | > 50.1 µM |  |
| Cn1c(-c2cc(NC(=O)N3CCCC3)ccc2F)cc2cc(N3CCOCC3)cnc21 |  | > 50.1 µM |  |
| O=C(Nc1cccc(-c2cc3cc(N4CCOCC4)nnc3o2)c1)N1CCCC1 |  | > 50.1 µM |  |
| O=C1CN(c2cnc3nc(-c4cc(NC(=O)N5CCCC5)ccc4F)ccn23)CCN1 |  | > 50.1 µM |  |
| O=C(Nc1cccc(-c2cc3cc(-c4ccccc4)cnc3[nH]2)c1)N1CCCC1 |  | > 50.1 µM |  |
| O=C(Nc1ccc(F)c(-c2nc3cc(N4CCOCC4)cnn3n2)c1)N1CCCC1 | 0.7 mL/min/g | > 50.1 µM | EC50 [2]: 0.794 µM; solubility at 4 h [4]: 182 µM (≈ 74.9 µg/mL) |
| O=C(Nc1cccc(-c2nc3ccccc3o2)c1)c1ccco1 |  | > 50.1 µM | Activity [9]: Toxic |
| O=C(Nc1ccc(F)c(-c2cn3nc(N4CCOCC4)cnc3n2)c1)N1CCCC1 |  |  | solubility at 4 h [4]: 32 µM (≈ 13.2 µg/mL); Activity [9]: Toxic |
| CC(=O)N1CCN(c2cnc3nc(-c4cc(NC(=O)N5CCCC5)ccc4F)ccn23)CC1 |  | > 50.1 µM |  |
| O=C(Nc1ccc(F)c(-c2ccn3c(N4CCOCC4)cnc3n2)c1)N1CCCC1 [GSK-3494245] | 0.8 mL/min/g | ≥ 63.1 µM | EC50 [2]: 1.58 µM; solubility at 4 h [4]: 440 µM (≈ 181 µg/mL); Activity [9]: Non-Toxic; Activity [12]: Active; ED90 [13]: 16 mg/kg; ED99 [13]: 30 mg/kg |

Second part, led by results:

| CLH [1] | Structure (SMILES) | EC50 [3] | also measured |
| --- | --- | --- | --- |
| < 0.5 mL/min/g | O=C(Nc1ccc(F)c(-c2nc3ncc(N4CCOCC4)cn3n2)c1)N1CCCC1 |  |  |
| < 0.5 mL/min/g | O=C(Nc1ccc(F)c(-c2cn3cc(N4CCOCC4)cnc3n2)c1)N1CCCC1 | > 50.1 µM | EC50 [2]: 0.631 µM; solubility at 4 h [4]: 15 µM (≈ 6.16 µg/mL); remaining at 3 h [5]: 100%; remaining at 3 h [6]: 100%; T>EC90 [7]: 2 h; T>EC90 [8]: > 6 h; Activity [9]: Toxic; pEC90 [10]: 5.7 |
| < 0.5 mL/min/g | O=C(Nc1cc(-c2cn3cc(N4CCOCC4)cnc3n2)ncn1)N1CCCC1 | > 50.1 µM |  |
| 24 mL/min/g | O=C(Nc1cccc(-c2nc3ncccc3o2)c1)c1ccco1 | > 50.1 µM | EC50 [2]: 6.31 µM |
| < 0.5 mL/min/g | O=C(Nc1ccc(F)c(-c2ccn3c(N4CCNCC4)cnc3n2)c1)N1CCCC1 | > 50.1 µM |  |
| < 0.5 mL/min/g | COc1ccc(NC(=O)N2CCCC2)cc1-c1cn2cc(N3CCOCC3)cnc2n1 | > 50.1 µM |  |
| < 0.5 mL/min/g | O=C(Nc1nccc(-c2cn3cc(N4CCOCC4)cnc3n2)n1)N1CCCC1 | > 50.1 µM | solubility ([4]; simulated gi fluid, pH 6.5, 4 h): > 2500 µM |
| 2.7 mL/min/g | C[C@H]1CN(c2cnc3nc(-c4cc(NC(=O)N5CCCC5)ccc4F)ccn23)CCO1 |  | solubility kinetic [11]: ≥ 362 µM; EC50 [2]: 1.26 µM; solubility at 4 h [4]: 1320 µM (≈ 561 µg/mL) |
| 1.8 mL/min/g | C[C@@H]1CN(c2cnc3nc(-c4cc(NC(=O)N5CCCC5)ccc4F)ccn23)CCO1 |  | solubility kinetic [11]: 345 µM (≈ 146 µg/mL); EC50 [2]: 1 µM; solubility at 4 h [4]: 1580 µM (≈ 670 µg/mL) |
| < 0.5 mL/min/g | O=C(Nc1cncc(-c2cn3cc(N4CCOCC4)cnc3n2)n1)N1CCCC1 | > 50.1 µM |  |
| < 0.5 mL/min/g | O=C(Nc1cnnc(-c2cn3cc(N4CCOCC4)cnc3n2)c1)N1CCCC1 | > 50.1 µM |  |
| < 0.5 mL/min/g | O=C(Nc1cccc(-c2cn3cc(N4CCOCC4)cnc3n2)n1)N1CCCC1 | > 50.1 µM |  |
| 3.3 mL/min/g | O=C(Nc1ccc(F)c(-c2cnn3c(-c4ccccc4)cnc3n2)c1)N1CCCC1 | > 50.1 µM | EC50 [2]: 1.26 µM; solubility at 4 h [4]: 3 µM (≈ 1.21 µg/mL) |
